Experimental data of several laboratories.
Each line is one published result; the experiments were not run side by side.
DRD5: D(1B) dopamine receptor (DRD5, Homo sapiens, UniProt P21918)
CNR2: Cannabinoid receptor 2 (CNR2, Homo sapiens, UniProt P34972)
SLC10A2: Ileal sodium/bile acid cotransporter (SLC10A2, Homo sapiens, UniProt Q12908)
SETD7: Histone-lysine N-methyltransferase SETD7 (SETD7, Homo sapiens, UniProt Q8WTS6)
HSD11B1: 11-beta-hydroxysteroid dehydrogenase 1 (HSD11B1, Homo sapiens, UniProt P28845)

N#Cc1cc(Cn2c(N3CCCC3)nc3ccccc32)ccc1F
inhibition (DRD5; ligand displacement; 10 µM): 48.7%

CN1CC(Oc2cnc(C#N)cc2-c2ccn3nc(NC(=O)C4CC4)cc3c2)C1
inhibition (Cyclin-dependent kinase-like 3 (CDKL3, Homo sapiens, UniProt Q8IVW4); enzyme activity, inhibitor; 1 µM): 1%

CN1CCN(CCCOc2ccc(=O)n(-c3ccc(Cl)c(Cl)c3)n2)CC1
inhibition (CNR2; ligand displacement; 1 µM): 27.4%

CC(=O)N[C@H]1CSSC[C@@H](C(=O)N[C@H](Cc2c[nH]c3ccccc23)C(N)=O)NC(=O)[C@H](Cc2ccccc2)NC(=O)[C@H](CCCNC(=N)N)NC1=O
inhibition (Melanocortin receptor 5 (MC5R, Homo sapiens, UniProt P33032); ligand displacement, radioligand; 10 µM, 40 min): 0%

CN1CCCCC1CCN1c2ccccc2Sc2ccc([S+](C)[O-])cc21 (centres unmarked)
inhibition (SLC10A2; transporter uptake, inhibitor, radiometric; 1 mM): 73.6%

COc1cc(NC(C)=O)c(Cl)cc1C(=O)Nc1nccs1
inhibition (CNR2; cell-free assay; 10 µM): 25%

NS(=O)(=O)c1cc2c(cc1Cl)NC(C(Cl)Cl)NS2(=O)=O (centres unmarked)
inhibition (SLC10A2; transporter uptake, inhibitor, radiometric; 1 mM): 44.7%

O=C(c1ccc(Cl)cc1)N(Cc1ccccc1)C1CCCCC1
inhibition (CNR2; cell-free assay; 10 µM): 41.6%

CCN(c1cc(C#CCN2CCOCC2)cc(C(=O)NCc2c(C)cc(C)[nH]c2=O)c1C)[C@H]1CC[C@H](N(C)CCOC)CC1
inhibition (SETD7; enzyme activity, inhibitor; 1 µM): 6%

C=C(CC)C(=O)c1ccc(OCC(=O)O)c(Cl)c1Cl
inhibition (HSD11B1; enzyme activity, inhibitor; 20 µM, lysate): < 40%

O=C(O)c1cc(O)c2c(c1)[C@H]([C@H]1c3cc(C(=O)O)cc(O)c3C(=O)c3c(O[C@@H]4O[C@H](CO)[C@@H](O)[C@H](O)[C@H]4O)cccc31)c1cccc(O[C@@H]3O[C@H](CO)[C@@H](O)[C@H](O)[C@H]3O)c1C2=O
inhibition (SETD7; cell-free assay; 10 µM): 36%

CC(C)c1c(C(=O)Nc2ccccc2)c(-c2ccccc2)c(-c2ccc(F)cc2)n1CC[C@@H](O)C[C@@H](O)CC(=O)O
inhibition (HSD11B1; enzyme activity, inhibitor; 20 µM, lysate): < 40%

NS(=O)(=O)c1cc2c(cc1C(F)(F)F)NC(Cc1ccccc1)NS2(=O)=O (centres unmarked)
inhibition (SLC10A2; transporter uptake, inhibitor, radiometric; 1 mM): 64.5%

CCCCC(CC)CNC(=N)NC(=N)NCCCCCCNC(=N)NC(=N)NCC(CC)CCCC (centres unmarked)
inhibition (SETD7; cell-free assay; 10 µM): -110%

O=C1N=C(N2CCCCN2)S/C1=C\c1ccc(F)cc1O
inhibition (Galanin receptor type 2 (GALR2, Homo sapiens, UniProt O43603); ligand displacement, radioligand; 10 µM): < 10%

C=C(C)C(=O)Nc1cc(C(=O)O)cc(C(=O)O)c1
inhibition (Galanin receptor type 1 (GALR1, Homo sapiens, UniProt P47211); cell-free assay, radioligand; 10 µM): 22%

O=C(c1ccccc1)c1ccc2n1CCC2C(=O)O (centres unmarked)
inhibition (SLC10A2; transporter uptake, inhibitor, radiometric; 1 mM): < 10%

CN(C)c1ccc(C(=C2C=CC(=[N+](C)C)C=C2)c2ccc(N(C)C)cc2)cc1
inhibition (SETD7; cell-free assay; 10 µM): 59%

CC(C)c1ncccc2nc(N)nc1-2
inhibition (72 kDa type IV collagenase (MMP2, Homo sapiens, UniProt P08253); enzyme activity, inhibitor; 50 µM): 52%

O=C1c2c(O)cccc2Cc2cccc(O)c21
inhibition (SETD7; cell-free assay; 10 µM): 8%

CCC(C)(C)C(=O)O[C@H]1C[C@@H](C)C=C2C=C[C@H](C)[C@H](CC[C@@H]3C[C@@H](O)CC(=O)O3)[C@H]21
inhibition (HSD11B1; enzyme activity, inhibitor; 20 µM, lysate): < 40%

CN(C)c1ccc2nc3ccc(=[N+](C)C)cc-3sc2c1
inhibition (SETD7; cell-free assay; 10 µM): 35%

Cc1ccc(Nc2nccc(N(C)c3ccc4c(C)n(C)nc4c3)n2)cc1S(N)(=O)=O
inhibition (G protein-coupled receptor kinase 5 (GRK5, Homo sapiens, UniProt P34947); enzyme activity, inhibitor; 0.3 µM): -6%

CCCCNc1cc(C(=O)O)cc(S(N)(=O)=O)c1Oc1ccccc1
inhibition (SLC10A2; transporter uptake, inhibitor, radiometric; 1 mM): 78.1%

O=C(O[C@@H]1Cc2c(O)cc(O)cc2O[C@@H]1c1cc(O)c(O)c(O)c1-c1c([C@H]2Oc3cc(O)cc(O)c3C[C@H]2O)cc(O)c(O)c1O)c1cc(O)c(O)c(O)c1
inhibition (SETD7; cell-free assay; 10 µM): 53%

CCN(CC)c1ccc(C2Nc3ccc(C(=O)c4ccccc4)cc3NC3=C2C(=O)CC(C)(C)C3)cc1 (centres unmarked)
inhibition (DRD5; ligand displacement, radioligand; 10 µM): 37%

Cc1cn([C@H]2C[C@H](N=[N+]=[N-])[C@@H](CO)O2)c(=O)[nH]c1=O
inhibition (SLC10A2; transporter uptake, inhibitor, radiometric; 1 mM): < 10%

O=C1C=CC(=O)c2c(O)cccc21
inhibition (SETD7; cell-free assay; 10 µM): 13%

COc1ccc2c(c1)c(CC(=O)O)c(C)n2C(=O)c1ccc(Cl)cc1
inhibition (SLC10A2; transporter uptake, inhibitor, radiometric; 1 mM): 93.2%

Ic1cccc2cnccc12
inhibition (Protein mono-ADP-ribosyltransferase PARP6 (PARP6, Homo sapiens, UniProt Q2NL67); enzyme activity, inhibitor; 10 µM): 11%

O=C(O[C@@H]1Cc2c(O)cc(O)cc2O[C@@H]1c1cc(O)c(=O)c2c(O)c(O)cc([C@H]3Oc4cc(O)cc(O)c4C[C@H]3OC(=O)c3cc(O)c(O)c(O)c3)c2c1)c1cc(O)c(O)c(O)c1
inhibition (SETD7; cell-free assay; 10 µM): 38%

CCCN(CCC)S(=O)(=O)c1ccc(C(=O)O)cc1
inhibition (SLC10A2; transporter uptake, inhibitor, radiometric; 1 mM): 47.4%
